NR2E3 ag-1 = agonists of human NR2E3 nuclear receptor; hit rate 0.35% among 360,000; Q9Y5X4; inhibition of corepressor binding, % at 3.98 µM; CHO-S Gal4-NCOR/VP16-NR2E3 two-hybrid, luciferase;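 active = inhibition above the mean of all tested compounds plus 3 SD, cut at about 70% in these data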;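 also: 0% = DMSO with NR2E3 transfected cells and 100% = cells lacking NR2E3 construct; higher means lower luciferase signal from less NR2E3 corepressor binding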
Rev-erbA mod = modulators of human Rev-erb alpha DNA binding. P20393. Rev-erbα–FITC-DNA binding, fluorescence polarization, 90 min. activity, % at 10 µM. hit rate 0.79% among 370,000;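 active = activity above about 14%, limit read from the data; passing the limit was not always enough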;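 also: 0% = DMSO wells with 35 nM protein and 100% = DMSO wells with 750 nM protein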
PG9 Ab binder = small molecules binding HIV-1 gp120 antibody PG9; TR-FRET gp120-PG9 antibody binding; inhibition, % at 6.7 µM; hit rate 0.43% among 360,000; AID 624416; in the data active = inhibition above about 8.5%
MC4R antagonist = antagonists of human melanocortin 4 receptor (MC4R). P32245. MC4R-expressing cells, MTII-stimulated cAMP, LANCE TR-FRET. inhibition, % at 6.5 µM. hit rate 0.48% among 360,000. AID 540295;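 active = inhibition above its plate's cutoff, the mean of tested wells on that plate plus 3 SD, cut at about 29% in these data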;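 also: 0% = Melanotan II alone and 100% = Melanotan II plus saturating MCL0020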
Target sequence (P32245 whole entry, looked up): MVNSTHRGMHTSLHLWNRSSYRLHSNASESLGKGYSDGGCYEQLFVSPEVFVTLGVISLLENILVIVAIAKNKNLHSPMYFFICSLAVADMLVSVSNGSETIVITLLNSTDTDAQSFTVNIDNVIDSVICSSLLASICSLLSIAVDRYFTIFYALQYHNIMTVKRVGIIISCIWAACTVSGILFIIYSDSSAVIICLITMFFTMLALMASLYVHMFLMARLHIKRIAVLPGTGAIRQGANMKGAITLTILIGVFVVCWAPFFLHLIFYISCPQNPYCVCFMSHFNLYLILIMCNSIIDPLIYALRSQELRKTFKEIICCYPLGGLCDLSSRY
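Material: human MC4R-expressing U2OS cells. Probe or stimulus: Melanotan II challenge. Dosing: 6.5 µM single dose. Times: 30-min compound, 1-h challenge, 1-h detection, room temperature. Technique: TR-FRET with Eu-cAMP and labeled anti-cAMP, 671 nm. Replication: singlicate.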
NR2E3 ag-2 = activates human photoreceptor nuclear receptor NR2E3; hit rate 0.12% among 320,000; AID 2300; GST-NR2E3/biotin-RetCOR TR-FRET, 1536-well; inhibition of corepressor binding, % at 4.78 µM;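 active = percent inhibition above the cutoff of mean plus 3 SD of all tested compounds, set per screening campaign, cut at about 20% in these data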;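 also: 0% = DMSO wells and 100% = biotin wells as full block of FRET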
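System: GST-tagged NR2E3 plus biotinylated RetCOR corepressor; Amount: 1.35 nM GST-tagged NR2E3 final; Dosing: single nominal compound dose of 4.8 µM; Schedule: 5 h incubation at 4 °C; Technique: TR-FRET with europium anti-GST and streptavidin-D2, 340 nm excitation; Controls: biotin wells as high control, 0.6% DMSO wells as low control.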
MC4R barr agon = human MC4R agonism via beta-arrestin | hit rate 0.98% among 360,000 | P32245 | U2OS MC4R beta-arrestin complementation, luminescence; percent of melanotan II response, DMSO zero | activation, % at 8.9 µM;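 active = activation above a per-plate cutoff, the mean activation of sample wells on that plate plus 3 SD, cut at about 8% in these data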
NR1D1 mod conf = confirmation of modulators of human Rev-erb alpha DNA binding | shares compounds with Rev-erbA mod | activation, % at 25 µM | hit rate 61% among 3,000 | Rev-erb alpha FITC-DNA binding, fluorescence polarization, 90 min | AID 1259319;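 active = activation at or above a set limit, or at least 3 SD above the negative control mean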;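 also: 0% = 35 nM protein with DMSO and 100% = 750 nM protein high control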
RORg DNA counter = counter-screen for Rev-erb alpha modulators: RORgamma DNA binding. shares compounds with Rev-erbA mod. purified RORgamma protein-FITC-DNA binding, fluorescence polarization. IC50, µM. hit rate 8% among 910. AID 1259320;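 active = Compounds whose fitted half-maximal concentration for disrupting protein-DNA binding is below 10 micromolar; the record names Rev-erb in its text, so the target is in doubt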
Numbers without * were called inactive; i = inactive; x = not tested or not shown. Shown are actives, neighbours in structure and some others; about 2.7% of the full set was active somewhere.

SMILES	NR2E3 ag-1	Rev-erbA mod	PG9 Ab binder	MC4R antagonist	NR2E3 ag-2	MC4R barr agon	NR1D1 mod conf	others
COc1ccc(C(CC(=O)Nc2ccc(F)cc2)c2ccccc2)cc1 (centres undefined)	-20	-5	2	5	0	0	x
Cc1ccc2sc(NC(=O)CSc3nc(C)cc(C)c3C#N)nc2c1	-123	29*	5	4	-1	1	6
Cc1cc(Cl)ccc1Oc1ncc(-c2ccc(Cl)cc2)cn1	-25	24*	-2	4	-2	0	18*
O=C(Nc1nc(-c2cc3ccccc3oc2=O)cs1)c1ccc(Br)o1	-132	54*	0	8	0	4	31*
C/C=C(/C(=C/C)c1ccc(O)cc1)c1ccc(O)cc1	-42	31*	-2	-1	0	7	40*	RORg DNA counter=>40
C/C(=C/c1oc2ccc(O)cc2c1[N+](=O)[O-])N(C)C	-17	22*	-19	-35	-9	-4	25*
CCOC(=O)c1c(C)[nH]c(C(=O)C(C)Sc2ccc(Cl)cc2)c1C (centres undefined)	2	4	-1	-1	3	3	x
COc1ccc(C(=O)Nc2cc(C)c3c(=O)oc4ccccc4c3n2)cc1	-30	21	-1	17	1	1	x
O=C(c1ccc2c(c1)OCO2)C1CCCN(Cc2cccn2-c2cccnc2)C1 (centres undefined)	13	4	-1	1	-4	-1	x
CCc1cc2c(=O)[nH]c(Cc3ccc(Cl)cc3)nc2s1	-22	19*	4	4	5	1	18*
CCCCn1c(=O)[nH]c(=O)c2c1nc(-c1cc(Cl)c(OC)c(OC)c1)n2C	-1	15*	-3	9	2	-3	3
COc1cc(-c2cc(C(=O)Nc3cccc(S(=O)(=O)N(C)C)c3)c3ccccc3n2)cc(OC)c1OC	-29	15*	0	7	4	-2	-9
O=C1NC(=O)C2(COC(c3ccccc3Cl)OC2)S1 (centres undefined)	1	-2	3	14	1	-3	x
CCOc1ccc(CN(C)CC(=O)Nc2ccc([N+](=O)[O-])cc2Cl)cc1	-30	0	0	-1	0	0	x
COC(=O)c1ccc(OCC(=O)Nc2ccccc2C(=O)NC2CC2)cc1	11	1	1	26	0	2	x
Fc1ccc2nc(Nc3nc4c(F)cc(F)cc4s3)sc2c1	-46	53*	1	7	0	-3	41*	RORg DNA counter=>40
Cc1nn2c(N)c(C#N)cnc2c1-c1ccc(Cl)cc1	3	51*	0	-1	-2	-1	34*	RORg DNA counter=>40
O=C(COc1ccccc1)NC(=S)Nc1ccc2c(c1)Cc1ccccc1-2	-10	77*	-1	4	-3	0	25*
CC(C)Oc1ccc(OCCNC2CCCC2)cc1	-15	-3	1	-5	2	-1	x
N#Cc1ccc(-c2nc3ccc(Br)cn3c2Cc2cccc(F)c2)cc1	-50	2	4	x	x	x	x
O=c1oc2ccccc2c(NC(c2ccccc2)c2ccccc2)c1[N+](=O)[O-]	-8	39*	0	0	3	-1	60*	RORg DNA counter=i
CC[n+]1ccccc1/C=C1\Sc2ccc(C)cc2N1C	-8	5	-2	-4	-2	-1	x
CC(Sc1nc2ccccc2c(=O)n1CC1CCCO1)C(=O)NC(C)c1ccccc1 (centres undefined)	-37	-1	-1	6	2	-4	x
COc1cc2c(cc1[N+](=O)[O-])-c1ccc([N+](=O)[O-])cc1C2	-50	90*	-2	-10	x	-2	12*
Cc1ccc2[nH]c(=O)c(CN(C(=O)c3cccs3)c3ccccc3)cc2c1	-13	52*	-3	1	-1	6	96*	RORg DNA counter=>40
SMILES	NR2E3 ag-1	Rev-erbA mod	PG9 Ab binder	MC4R antagonist	NR2E3 ag-2	MC4R barr agon	NR1D1 mod conf	others
O=S1(=O)NC(=NCC(c2ccco2)N2CCCCC2)c2ccccc21 (centres undefined)	1	-4	0	10	2	2	x
COc1cc(N=Nc2ccc(C)cc2S(N)(=O)=O)c(C)cc1N	-26	25*	0	2	x	-2	21*
COc1ccc(C(C)=O)cc1CSc1nc2ccccc2c(=O)n1-c1ccccc1C	-12	3	2	-43	-1	-1	x
Cc1cnc(NC(=O)c2cc3c(C)nn(-c4ccccc4)c3s2)s1	3	40*	8	-6	-1	1	35*	RORg DNA counter=>40
Cc1ccc(NC(=O)CSc2nn(-c3ccc(Cl)cc3)c(=S)s2)cc1S(=O)(=O)N(C)C	4	7	-2	14	3	1	x
Cc1cc(NC(=O)c2ccccc2F)nc2c1c(=O)oc1ccccc12	-19	32*	2	8	0	-4	5
CCOC(=O)c1sc2nc(C(C)C)c3c(c2c1N)CC(C)(C)OC3	21	23*	0	3	2	2	2
Cc1cc(Br)c2nc(-c3ccc(F)cc3)c(Cc3cccc(Cl)c3)n2c1	x	29*	6	x	x	x	13*
COc1cccc(CNC(=O)c2nnn(CC(=O)Nc3ccc(Br)cc3)c2N)c1	-8	19*	0	-1	-2	-1	6
FC(F)(F)c1cccc(Cn2nnnc2-c2ccc(Cl)cc2)c1	-12	-2	1	9	6	7	x
COc1ccc(OC)c(-c2cc(C(=O)Nc3cc(C)n(Cc4ccc(Cl)cc4)n3)no2)c1	-6	16*	-2	-1	1	1	5
COc1ccc(N2CCN(S(=O)(=O)CCNC(=O)COc3ccc(Cl)cc3)CC2)cc1	-5	-5	3	-4	2	-2	x
COc1ccc(C)cc1NC(=O)c1sc2ncn(CC(=O)N3CCCCC3)c(=O)c2c1C	1	29*	1	7	-2	-1	24*
Cc1nc2ccc(NS(=O)(=O)c3c(C)c(C)cc(C)c3C)cc2s1	10	2	-1	3	3	1	x
COc1ccc(C(C)NC(=O)C2CCN(CCOc3ccc(Cl)cc3Cl)CC2)cc1OC (centres undefined)	-4	x	x	-1	x	1	x
Cn1c(N2CCCC2)nc2c1c(=O)n(Cc1cccc(F)c1)c(=O)n2C	-5	-3	-1	-4	4	-1	x
Cc1nn(C(=O)c2cccnc2)c(C)c1Sc1ccccc1	5	-3	1	4	-4	0	x
COc1cccc(-c2nc(CSCC(=O)NCC3CCCO3)c(C)o2)c1 (centres undefined)	0	3	1	-6	2	-2	x
COC(=O)c1c(NC(=O)C2Cc3ccccc3C(=O)O2)sc2c1CCCC2 (centres undefined)	-31	50*	0	11	3	1	22*
